These results are taken from ChEMBL document CHEMBL1240480, “Design, synthesis and biological evaluation of L-dopa amide derivatives as potential prodrugs for the treatment of Parkinson's disease” (Eur J Med Chem, 2010).

SMILES strings stand for the structures.

Common to all, as to conditions: in vivo
Series [1] deals with Rattus norvegicus. Description: Cmax in Wistar rat at 25.4 mg/kg, po assessed as L-dopa level. The class given is ADME, organism-based. Details: dose 25.4 mg/kg, route oral. The method, boiled down: (§1)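 Naïve male Wistar rats (250–500 g), fasted overnight, dosed orally in 0.9% saline with benserazide (10 mg/kg) at dose equivalent to 12.5 mg/kg L-dopa. Heparinised tail-vein blood at various times; plasma extracted with 20% TFA in 10 mM metabisulphite with warfarin internal standard; L-dopa quantified by LC-MS/MS (positive ESI) against plasma standard curve 0.39–50 µM.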

The test system of series [2] is Rattus norvegicus. Description: Apparent half life in Wistar rat at 25.4 mg/kg, po assessed as L-dopa level. The format is ADME, organism-based. Details: dose 25.4 mg/kg, route oral. The gist of the method:
as §1

Series [3] concerns Rattus norvegicus. Description: AUC (0 to 4 hrs) in Wistar rat at 25.4 mg/kg, po assessed as L-dopa level. The class given is ADME, organism-based, Plasma. Set-up: time < 4 hr, dose 25.4 mg/kg, route oral. The method, boiled down: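 Naïve male Wistar rats (250–500 g), fasted overnight, dosed with compound in 0.9% saline together with benserazide (10 mg/kg), at a dose molar-equivalent to 12.5 mg/kg L-dopa. Heparinised tail-vein blood was sampled at intervals and the plasma stored at −80 °C. L-dopa was extracted with 20% TFA/10 mM metabisulphite plus warfarin internal standard and quantified by LC-MS/MS (positive ESI) against plasma standard curves.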

In the case of `CC(C)CC(=O)Oc1ccc(C[C@H](N)C(N)=O)cc1OC(=O)CC(C)C.Cl`, the Cmax – broadly, the maximum level reached in the sampled fluid or tissue – in the series with Rattus norvegicus [1] worked out at 860 ng/mL. The t1/2 with Rattus norvegicus [2] was 1.3 h. Besides, the AUC (usually concentration integrated over time) in the series on Rattus norvegicus [3] was 98 µg·min/mL.
